Active and inactive are the calls of the source. The calls are words filed in the database; no cut-off is given here.
Tests used:
Trypanosoma brucei [1] = assay: Antiparasitic activity against bloodstream-form Trypanosoma brucei assessed as static in presence of 5% Co2 at < 5.6 uM incubated for 24 hrs by static-cidal assay; type: functional, organism-based
Trypanosoma brucei [2] = assay: Antiparasitic activity against bloodstream-stage Trypanosoma brucei measured after 73 hrs by resazurin assay; type: functional, organism-based
[3] = Cmax in NMRI mouse at 10 mg/kg, ip by UPLC-MS/MS analysis; type: ADME, organism-based; parameters: dose 10 mg/kg, route ip; conditions: in vivo
Method in brief: (§1)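 Female NMRI or HRN mice (n = 3) given a single IP dose of 10 mg kg-1 free base in 5% DMSO/40% PEG400/55% water or 15% solutol/85% water, 10 mL kg-1. Blood sampled at 5, 15, 30 min and 1, 2, 4, 6, 8 h, diluted with two volumes of water, assayed by UPLC-MS/MS. PK parameters derived from the mean blood concentration–time curve.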

[4] = Permeability across blood brain barrier in NMRI mouse stage 2 CNS model; type: ADME; conditions: read-out: BBR
Method in brief: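 Female NMRI mice (n = 3) received a 10 mg kg-1 IV bolus in 15% solutol. At 30 min, under terminal isoflurane anesthesia, blood was taken by cardiac puncture and the brain removed. Both were quantified by UPLC-MS/MS; brain (ng g-1) divided by blood (ng mL-1) per mouse gives the brain:blood ratio.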

[5] = Tmax in HRN mouse at 10 mg/kg, ip by UPLC-MS/MS analysis; type: ADME, organism-based; conditions: in vivo; method in brief: as §1
[6] = Fraction unbound in NMRI mouse brain stage 2 CNS model; type: ADME
[7] = Selectivity index, ratio of EC50 for human MRC-5 cells to EC50 for bloodstream-form Trypanosoma brucei; type: toxicity; conditions: read-out: Selectivity Index
[8] = Toxicity in mouse assessed as tolerability at 20 mg/kg, ip; type: organism-based; conditions: in vivo
[9] = Fraction unbound in NMRI mouse; type: ADME
[10] = AUC in NMRI mouse at 10 mg/kg, po by UPLC-MS/MS analysis; type: ADME, organism-based; parameters: dose 10 mg/kg, route po; conditions: in vivo
Method in brief: (§2)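 Oral gavage at 10 mg kg-1 free base in 10% DMSO/40% PEG400/50% water, 5 mL kg-1, to female NMRI mice (n = 3) or Sprague-Dawley rats. Blood drawn at 5, 15, 30 min and 1, 2, 4, 6, 8 h, mixed with two volumes of water, measured by UPLC-MS/MS. Parameters taken from the mean blood concentration–time curve.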

Trypanosoma brucei [11] = assay: Antiparasitic activity against bloodstream-form Trypanosoma brucei in presence of 5% Co2 incubated for 69 hrs followed by resazurin addition further incubated for 4 hrs; type: functional, organism-based
[12] = Tmax in NMRI mouse at 10 mg/kg, ip by UPLC-MS/MS analysis; type: ADME, organism-based; conditions: in vivo; method in brief: as §1
[13] = Cmax in NMRI mouse at 10 mg/kg, po by UPLC-MS/MS analysis; type: ADME, organism-based; parameters: dose 10 mg/kg, route po; conditions: in vivo; method in brief: as §2
[14] = test system: Trypanosoma brucei brucei; assay: Antiparasitic activity against Trypanosoma brucei brucei S427 injected in NMRI mouse assessed as cure by measuring reduction in parasitemia at 10 mg/kg, ip twice daily for 4 days measured upto 30 days by stage I efficacy study; type: functional, organism-based; conditions: time 4.0 day
Method in brief: (§3)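 Female NMRI mice (3–5 per group) infected IP with 1 × 10^4 bloodstream T. b. brucei S427 from cryopreserved stabilate diluted in Hanks' balanced salt solution with glucose. Dosed IP twice daily, days 3–6, in 5% DMSO/40% PEG400/55% water, 10 mL kg-1, prepared fresh daily. Parasitemia followed to day 30; untreated control group of three mice.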

[15] = Tmax in NMRI mouse at 10 mg/kg, po by UPLC-MS/MS analysis; type: ADME, organism-based; conditions: in vivo; method in brief: as §2
[16] = Antiproliferative activity against human MRC5 cells in presence of 5% Co2 incubated for 69 hrs followed by resazurin addition further incubated for 4 hrs; type: toxicity, cell-based
[17] = AUC in NMRI mouse at 10 mg/kg, […] by UPLC-MS/MS analysis; type: ADME, organism-based; parameters: dose 10 mg/kg; conditions: in vivo; method in brief: as §1
[18] = test system: Trypanosoma brucei brucei; assay: Antiparasitic activity against Trypanosoma brucei brucei S427 injected in NMRI mouse assessed as cure by measuring reduction in parasitemia at 10 mg/kg, ip twice daily for 4 days by stage I efficacy study; type: functional; parameters: scale not given: the % may be the effect or the level left; conditions: time 4 day; method in brief: as §3
[19] = Metabolic stability in CD1 mouse liver microsomes assessed as intrinsic clearance by UPLC-MS/MS analysis; type: ADME
Method in brief: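 Compound at 0.5 μM incubated with female CD1 mouse liver microsomes (0.5 mg mL-1, 50 mM potassium phosphate pH 7.4). Reaction started with excess NADPH. Aliquots taken at 0, 3, 6, 9, 15, 30 min and quenched in acetonitrile with internal standard, then analysed by UPLC-MS/MS.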

[20] = Cmax in HRN mouse at 10 mg/kg, ip by UPLC-MS/MS analysis; type: ADME, organism-based; parameters: dose 10 mg/kg, route ip; conditions: in vivo; method in brief: as §1
[21] = AUC in HRN mouse at 10 mg/kg, […] by UPLC-MS/MS analysis; type: ADME, organism-based; parameters: dose 10 mg/kg; conditions: in vivo; method in brief: as §1
Trypanosoma brucei [22] = assay: Antiparasitic activity against bloodstream-form Trypanosoma brucei assessed as cidal in presence of 5% Co2 at > 5.6 uM incubated for 24 hrs by static-cidal assay; type: functional, organism-based
[23] = Drug metabolism in mouse liver microsomes assessed as retention time of 3-hydroxycyclohexyl metabolite at 0.5 to 5 uM for 60 mins by LC-MS analysis; type: ADME, Microsome; conditions: 1 h, dose 0.5-5 µM
Method in brief: (§4)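 Mouse liver microsomes incubated with compound at 0.5 and 5 μM for 60 min. Oxidized metabolites (m/z 354) detected and their retention times recorded by LC–MS.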

[24] = Drug metabolism in mouse liver microsomes assessed as retention time of 4-hydroxycyclohexyl metabolite at 0.5 to 5 uM for 60 mins by LC-MS analysis; type: ADME, Microsome; conditions: 1 h, dose 0.5-5 µM; method in brief: as §4

EC50 (Trypanosoma brucei [2]): 110 nM | Cmax [3]: 830 ng/mL | Kp [4]: 3.3 | Tmax [5]: 30 min | fraction unbound [6]: 0.006 | fraction unbound [9]: 0.0063 | AUC [10]: 5.7 µg·h/mL | EC50 (Trypanosoma brucei [11]): 110 nM | Tmax [12]: 15 min | Cmax [13]: 33 ng/mL | Tmax [15]: 30 min | AUC [17]: 66 µg·h/mL | CLH [19]: 15 mL/min/g | Cmax [20]: 3800 ng/mL | AUC [21]: 1000 µg·h/mL | Retention_time [23]: 3.86 min | Retention_time [24]: 3.43 min
Compound: Nc1nc(NC2CCCCC2)sc1C(=O)c1c(F)cccc1F
Activity (Trypanosoma brucei [1]): Active | selectivity ratio [7]: 11 | Activity [8]: Toxic | Activity [14]: Active | EC50 at 69 h [16]: 1200 nM | Activity [18]: 100% | Activity (Trypanosoma brucei [22]): Active
